Assay results of several laboratories.
Compare with care: the assays were run in different laboratories.
BRAF: Serine/threonine-protein kinase B-raf (BRAF, Homo sapiens, UniProt P15056)
BRAF V600E: Serine/threonine-protein kinase B-raf (BRAF, Homo sapiens, UniProt P15056, V600E)

COc1cc(Cl)c(C(=O)N[C@@H](CN[C@H]2CC[C@@H](N)CC2)Cc2ccc(C#N)cc2)cc1-c1ccc(CN[C@H](C)c2ccc(C)cc2)o1
remaining activity (BRAF; enzyme activity; inhibitor; 1 µM): 97%

C[S+]([O-])c1ccc(-c2nc(-c3ccncc3)c(-c3ccc(F)cc3)[nH]2)cc1 (centres unmarked)
remaining signal (BRAF; cell-free assay; 0.5 µM): 78.8%

Cc1c(NC(=O)c2cc(C(N)=O)nc3cc(F)ccc23)c(C(F)(F)F)nn1Cc1ccc(C(C)(C)C)cc1
remaining binding (BRAF V600E; cell-free assay; competition with immobilised ligand; 1 µM): 98%

Cc1cc(NC(=O)c2cccc3cc(-c4cccc5[nH]nc(N)c45)ccc23)ccc1F
activity vs control (BRAF; enzyme activity; inhibitor; 0.1 µM): 99%

N[C@@H]1CCN(c2nccc(-c3cnn4ncccc34)n2)C1
remaining binding (BRAF; binding; 1 µM): 100%

C[C@H](c1ccc(F)cc1)N(Cc1cccc(C(=O)O)c1)C(=O)c1cnc2ccccc2c1
remaining binding (BRAF V600E; cell-free assay; competition with immobilised ligand; 1 µM): 100%

CC1CCCN1c1nccc(-c2cnn3ncccc23)n1 (centres unmarked)
remaining binding (BRAF; binding; 1 µM): 100%

Cc1sc(C(=O)NC2COC2)cc1-n1cc(NC(=O)Nc2c(F)cccc2Cl)cn1
remaining activity (BRAF; enzyme activity; inhibitor; 10 µM): 105%

Cc1ccc(C(=O)Nc2ccc(CN3CCN(C)CC3)c(C(F)(F)F)c2)cc1C#Cc1cnc2cccnn12
remaining signal (BRAF V600E; cell-free assay; 23.5 nM): 4.5%

c1nc2c(Nc3ccc4c(c3)OCCO4)nc(Nc3ccc4c(c3)OCCO4)nc2[nH]1
activity vs control (BRAF; enzyme activity; inhibitor; 10 µM): 92%

Nc1ncnc2occ(-c3ccc(NC(=O)Nc4cc(C(F)(F)F)ccc4F)cc3)c12
remaining signal (BRAF V600E; cell-free assay; 20 µM): 0.05%

Cc1ccc(C(CS(=O)(=O)c2ccccc2)=NNC2=NC(=O)C(=NNc3ccc(Cl)cc3)S2)cc1
inhibition (BRAF V600E; enzyme activity; inhibitor; ATP luminescence; 0.1 µM): 46%

Cc1c(NC(=O)c2cc(C(N)=O)nc3cc(F)ccc23)c(C(F)(F)F)nn1Cc1ccc(C#N)cc1
remaining binding (BRAF; cell-free assay; competition with immobilised ligand; 1 µM): 91%

CC(C)(C)c1nc(-c2cccc(NS(=O)(=O)c3c(F)cccc3F)c2F)c(-c2ccnc(N)n2)s1
inhibition (BRAF V600E; enzyme activity; inhibitor; ATP luminescence; 1 µM): 81%

Cc1ccc(C(=O)NCc2ccsc2)cc1C#Cc1cn(C(C)C)c2ncnc(N)c12
activity vs control (BRAF; enzyme activity; inhibitor; 1 µM): 47%

COc1ccc2cc(OCC3(C(=O)O)CN(C(=O)c4ccc(F)cc4)C3)ccc2c1
remaining binding (BRAF; cell-free assay; competition with immobilised ligand; 1 µM): 93%

Cc1cnn2ncc(-c3ccnc(N(C)C)n3)c2c1
remaining binding (BRAF V600E; binding; 1 µM): 91%

CCCCN(CCCC)C(=O)CN1C[C@H](c2cc(OC)c3c(c2)OCO3)[C@@H](C(=O)O)[C@@H]1CC(C)(C)CCC
remaining binding (BRAF V600E; cell-free assay; competition with immobilised ligand; 1 µM): 89.1%

Cc1ccc(C(CS(=O)(=O)c2ccccc2)=NNc2nc(-c3ccc(OCCCCOc4ccc(-c5csc(NN=C(CS(=O)(=O)c6ccccc6)c6ccc(C)cc6)n5)cc4)cc3)cs2)cc1
inhibition (BRAF V600E; enzyme activity; inhibitor; ATP luminescence; 10 nM): 32%

O=C1NC(=O)c2cc(Nc3ccc(F)cc3)c(Nc3ccc(F)cc3)cc21
remaining signal (BRAF; cell-free assay; 0.5 µM): 94.2%

O=C1NC(c2ccccn2)Sc2ccccc21 (centres unmarked)
remaining binding (BRAF V600E; cell-free assay; competition with immobilised ligand; 1 µM): 94%

Cc1ccc(C(CS(=O)(=O)c2ccccc2)=NNC2=NC(=O)C(=NNc3ccc([N+](=O)[O-])cc3)S2)cc1
inhibition (BRAF V600E; enzyme activity; inhibitor; ATP luminescence; 10 nM): 31%

CC(C)(C)c1nc2c(s1)c1nc(N)ncc1c1ccc(NS(=O)(=O)c3c(F)cccc3F)c(F)c12
remaining activity (BRAF; enzyme activity; inhibitor; radiometric; 1 µM): 27%

Cc1ccc(NC(=O)c2ccc(CN3CCN(C)CC3)cc2)cc1Nc1nc(-c2cccnc2)cs1
remaining signal (BRAF; cell-free assay; 0.5 µM): 92.3%

CC(C)(C)c1nc(-c2cccc(NS(=O)(=O)c3c(F)cccc3F)c2F)c(-c2ccnc(N)n2)s1
activity vs control (BRAF V600E; enzyme activity; inhibitor; radiometric; 1 µM): 1%

CNC(=O)Nc1ccc2c(c1)[C@@]1(CC2)OC(=O)N(CC(=O)N(Cc2ccc(F)cc2)[C@@H](C)C(F)(F)F)C1=O
remaining binding (BRAF V600E; cell-free assay; competition with immobilised ligand; 1 µM): 96%

NC(=S)NN=C(CS(=O)(=O)c1ccccc1)c1ccc(F)cc1
inhibition (BRAF V600E; enzyme activity; inhibitor; ATP luminescence; 0.1 µM): 51%

CCOCCn1cc(C(=O)Nc2ccc(-n3nc(-c4cccnc4)cc3C(F)(F)F)cn2)ccc1=O
remaining binding (BRAF V600E; cell-free assay; competition with immobilised ligand; 1 µM): 97%

COc1ccc(-c2csc(NN=C(CS(=O)(=O)c3ccccc3)c3ccc(F)cc3)n2)cc1
inhibition (BRAF V600E; enzyme activity; inhibitor; ATP luminescence; 1 µM): 72%
